Key:
Cavia porcellus [1] = organism: Cavia porcellus; test: In vitro inhibition of electrically evoked contractions of GPI (Guinea pig ileum); assay type: functional
[2] = biological target: Delta-type opioid receptor (Rattus norvegicus, UniProt P33533); test: Binding affinity towards delta receptor in rat brain using [3H]DSLET; assay type: tissue-based
Mus musculus [3] = organism: Mus musculus; test: In vitro inhibition of electrically evoked contractions of MVD (Mouse vas deferens); assay type: functional
Mu-type opioid receptor [4] = biological target: T1, Mu-type opioid receptor (Rattus norvegicus, UniProt P33535); test: (§1) Binding affinity towards mu receptor in rat brain using [3H]DAMGO; assay type: tissue-based
T1 sequence (P33535 whole entry): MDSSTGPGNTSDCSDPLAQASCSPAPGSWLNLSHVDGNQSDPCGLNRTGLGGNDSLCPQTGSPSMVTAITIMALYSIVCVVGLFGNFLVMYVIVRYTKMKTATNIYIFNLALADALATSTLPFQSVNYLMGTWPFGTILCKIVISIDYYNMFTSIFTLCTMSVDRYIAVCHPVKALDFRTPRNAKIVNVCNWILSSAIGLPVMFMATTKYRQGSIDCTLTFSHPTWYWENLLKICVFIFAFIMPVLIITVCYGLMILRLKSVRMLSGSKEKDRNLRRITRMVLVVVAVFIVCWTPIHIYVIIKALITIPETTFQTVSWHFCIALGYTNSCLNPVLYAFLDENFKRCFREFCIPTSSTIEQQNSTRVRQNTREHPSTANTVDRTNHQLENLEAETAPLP

Mus musculus [5] = organism: Mus musculus; test: in vitro inhibition of electrically evoked contractions of MVD (Mouse vas deferens); assay type: functional
Cavia porcellus [6] = organism: Cavia porcellus; test: in vitro inhibition of electrically evoked contractions of GPI (Guinea pig ileum); assay type: functional
Cavia porcellus [7] = organism: Cavia porcellus; test: In vitro inhibition of electrically evoked contractions of GPI (Guinea pig ileum) relative to [Leu5]-enkephalin; assay type: functional
Mus musculus [8] = organism: Mus musculus; test: In vitro inhibition of electrically evoked contractions of MVD (Mouse vas deferens) relative to [Leu5]-enkephalin; assay type: functional
[9] = Ratio of inhibition of electrically evoked contractions of mouse vas deferens and inhibition of electrically evoked contractions of guinea pig ileum; IC50 ratio; assay type: functional
In short: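 Ratio of normalized IC50 values from electrically stimulated mouse vas deferens versus guinea pig ileum.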

Mu-type opioid receptor [10] = biological target: T1, Mu-type opioid receptor; test: as §1; assay type: tissue-based; remark: listed apart in the source
In short: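 Rat brain membranes; competitive displacement of [³H]DAMGO (0.72 nM; Kd 1.3 nM), incubated 2 h at 0 °C. IC50 taken from log dose–displacement curves, converted to Ki by Cheng–Prusoff.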

Cavia porcellus [11] = organism: Cavia porcellus; test: in vitro inhibition of electrically evoked contractions of GPI (Guinea pig ileum) relative to [Leu5]-enkephalin; assay type: functional
In short: (§2)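 Electrically stimulated isolated tissue (guinea pig ileum or mouse vas deferens), with inhibition of evoked contractions as read-out. […] IC50 values were taken from these curves and normalized to that standard by a published procedure.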

Mus musculus [12] = organism: Mus musculus; test: in vitro inhibition of electrically evoked contractions of MVD (Mouse vas deferens) relative to [Leu5]-enkephalin; assay type: functional; in short: as §2

Chain of Delta-type opioid receptor (P33533 whole entry): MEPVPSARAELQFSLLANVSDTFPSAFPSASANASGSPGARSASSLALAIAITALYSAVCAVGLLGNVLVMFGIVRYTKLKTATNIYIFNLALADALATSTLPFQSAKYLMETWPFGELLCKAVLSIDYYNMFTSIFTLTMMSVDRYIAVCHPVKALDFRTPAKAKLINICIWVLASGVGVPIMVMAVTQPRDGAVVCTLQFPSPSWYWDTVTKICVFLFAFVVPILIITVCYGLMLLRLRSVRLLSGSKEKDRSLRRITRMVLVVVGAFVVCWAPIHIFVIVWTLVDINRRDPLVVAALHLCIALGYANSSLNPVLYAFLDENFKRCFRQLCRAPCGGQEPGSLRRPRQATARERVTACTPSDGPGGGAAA

Structure (SMILES)	IC50 (Cavia porcellus [1])	Ki [2]	IC50 (Mus musculus [3])	Ki (Mu-type opioid receptor [4])	Relative potency (Cavia porcellus [7])	Relative potency (Mus musculus [8])	other results
NC(=O)[C@H](Cc1ccccc1)NC(=O)[C@H](Cc1ccccc1)NC(=O)[C@@H]1CSCN1C(=O)[C@@H](N)Cc1ccc(O)cc1 [listing 1 of 2 here]	22.2 nM	1980 nM	138 nM	6.41 nM			
NC(=O)[C@@H]1CCCN1C(=O)C(Cc1ccccc1)NC(=O)[C@H]1CCCN1C(=O)[C@@H](N)Cc1ccc(O)cc1 (stereo in doubt) [listing 1 of 2 here]		> 10000 nM					IC50 (Mus musculus [5]): 594 nM; IC50 (Cavia porcellus [6]): 109 nM
CC1(C)OC[C@@H](C(=O)N[C@@H](Cc2ccccc2)C(=O)N[C@@H](Cc2ccccc2)C(N)=O)N1C(=O)[C@@H](N)Cc1ccc(O)cc1 [listing 1 of 2 here]	305 nM	> 10000 nM	606 nM	46.9 nM			
CC1(C)OC[C@@H](C(=O)N[C@H](Cc2ccccc2)C(=O)N2CCC[C@H]2C(N)=O)N1C(=O)[C@@H](N)Cc1ccc(O)cc1 [listing 1 of 2 here]					0.286	0.0134	Ratio [9]: 2.17
NC(=O)[C@@H]1CCCN1C(=O)[C@@H](Cc1ccccc1)NC(=O)[C@@H]1COCN1C(=O)[C@@H](N)Cc1ccc(O)cc1 [listing 1 of 2 here]					0.523	0.0112	
NC(=O)[C@@H]1CCCN1C(=O)[C@@H](Cc1ccccc1)NC(=O)[C@@H]1CSCN1C(=O)[C@@H](N)Cc1ccc(O)cc1 [listing 1 of 2 here]	74.5 nM	2450 nM	190 nM	8.57 nM			
CC1(C)SC[C@@H](C(=O)N[C@@H](Cc2ccccc2)C(=O)N[C@@H](Cc2ccccc2)C(N)=O)N1C(=O)[C@@H](N)Cc1ccc(O)cc1 [listing 1 of 2 here]	502 nM	> 10000 nM					Ki (Mu-type opioid receptor [10]): 50.4 nM
CC1(C)SC[C@@H](C(=O)N[C@@H](Cc2ccccc2)C(=O)N[C@@H](Cc2ccccc2)C(N)=O)N1C(=O)[C@@H](N)Cc1ccc(O)cc1 [listing 2 of 2 here]					0.49		Inhibition (Mus musculus [8]): 26%
CC1(C)OC[C@@H](C(=O)N[C@@H](Cc2ccccc2)C(=O)N[C@@H](Cc2ccccc2)C(N)=O)N1C(=O)[C@@H](N)Cc1ccc(O)cc1 [listing 2 of 2 here]					0.807	0.0188	Ratio [9]: 1.99
CC(C)C[C@H](NC(=O)[C@H](Cc1ccccc1)NC(=O)CNC(=O)CNC(=O)[C@@H](N)Cc1ccc(O)cc1)C(N)=O [[LEU5]ENKEPHALIN]							IC50 (Mus musculus [5]): 11.4 nM; IC50 (Cavia porcellus [6]): 246 nM
NC(=O)[C@H](Cc1ccccc1)NC(=O)[C@H](Cc1ccccc1)NC(=O)[C@@H]1CCCN1C(=O)[C@@H](N)Cc1ccc(O)cc1 [ENDOMORPHIN 2]							IC50 (Mus musculus [5]): 15.3 nM; IC50 (Cavia porcellus [6]): 7.71 nM
NC(=O)[C@H](Cc1ccccc1)NC(=O)[C@H](Cc1ccccc1)NC(=O)[C@@H]1COCN1C(=O)[C@@H](N)Cc1ccc(O)cc1 [listing 1 of 2 here]					5.9	0.0755	Ratio [9]: 3.62
NC(=O)[C@@H]1CCCN1C(=O)C(Cc1ccccc1)NC(=O)[C@H]1CCCN1C(=O)[C@@H](N)Cc1ccc(O)cc1 (stereo in doubt) [listing 2 of 2 here]							Relative potency (Cavia porcellus [11]): 2.26; Relative potency (Mus musculus [12]): 0.0192
NC(=O)[C@@H]1CCCN1C(=O)[C@@H](Cc1ccccc1)NC(=O)[C@@H]1CSCN1C(=O)[C@@H](N)Cc1ccc(O)cc1 [listing 2 of 2 here]					3.3	0.06	Ratio [9]: 5.45
CC1(C)OC[C@@H](C(=O)N[C@H](Cc2ccccc2)C(=O)N2CCC[C@H]2C(N)=O)N1C(=O)[C@@H](N)Cc1ccc(O)cc1 [listing 2 of 2 here]	860 nM	> 10000 nM	851 nM	96.5 nM			
CC1(C)SC[C@@H](C(=O)N[C@H](Cc2ccccc2)C(=O)N2CCC[C@H]2C(N)=O)N1C(=O)[C@@H](N)Cc1ccc(O)cc1 [listing 1 of 2 here]					1	0.00803	
NC(=O)[C@H](Cc1ccccc1)NC(=O)[C@H](Cc1ccccc1)NC(=O)[C@@H]1CSCN1C(=O)[C@@H](N)Cc1ccc(O)cc1 [listing 2 of 2 here]					11.1	0.0826	Ratio [9]: 6.22
CC1(C)SC[C@@H](C(=O)N[C@H](Cc2ccccc2)C(=O)N2CCC[C@H]2C(N)=O)N1C(=O)[C@@H](N)Cc1ccc(O)cc1 [listing 2 of 2 here]	246 nM	> 10000 nM	1420 nM	37.7 nM			
NC(=O)[C@H](Cc1ccccc1)NC(=O)[C@H](Cc1ccccc1)NC(=O)[C@@H]1COCN1C(=O)[C@@H](N)Cc1ccc(O)cc1 [listing 2 of 2 here]	41.7 nM	> 4000 nM	151 nM	7.86 nM			
NC(=O)[C@@H]1CCCN1C(=O)[C@@H](Cc1ccccc1)NC(=O)[C@@H]1COCN1C(=O)[C@@H](N)Cc1ccc(O)cc1 [listing 2 of 2 here]	470 nM	> 10000 nM	1020 nM	58.9 nM			

Source: ChEMBL document CHEMBL1134681, “Pseudoproline-containing analogues of morphiceptin and endomorphin-2: evidence for a cis Tyr-Pro amide bond in the bioactive conformation” (J Med Chem, 2001)
